APOBEC3G inh: inhibitors of human APOBEC3G DNA deaminase; 330,000 tested, 0.28% active; recombinant A3G, ssDNA deamination FAM/TAMRA fluorescence; inhibition, % at 20 µM; AID 493012;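 active = inhibition of at least 40% at 20 µM, with no more than 30% in the related APOBEC3A deaminase screen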
p-CIP stab down: p/CIP protein destabilization. Q05BA5. F442A p/CIP-EGFP cells, EGFP fluorescence, 16 h. decrease of EGFP signal, % at 10 µM. 290,000 tested, 0.01% active. AID 1984;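 active = EGFP signal decrease of at least 30% at 10 µM or well 3 SD below plate mean, unless failing retest; inactive = the rest, including hits failing retest or dose response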
Target sequence (Q05BA5 1-1403): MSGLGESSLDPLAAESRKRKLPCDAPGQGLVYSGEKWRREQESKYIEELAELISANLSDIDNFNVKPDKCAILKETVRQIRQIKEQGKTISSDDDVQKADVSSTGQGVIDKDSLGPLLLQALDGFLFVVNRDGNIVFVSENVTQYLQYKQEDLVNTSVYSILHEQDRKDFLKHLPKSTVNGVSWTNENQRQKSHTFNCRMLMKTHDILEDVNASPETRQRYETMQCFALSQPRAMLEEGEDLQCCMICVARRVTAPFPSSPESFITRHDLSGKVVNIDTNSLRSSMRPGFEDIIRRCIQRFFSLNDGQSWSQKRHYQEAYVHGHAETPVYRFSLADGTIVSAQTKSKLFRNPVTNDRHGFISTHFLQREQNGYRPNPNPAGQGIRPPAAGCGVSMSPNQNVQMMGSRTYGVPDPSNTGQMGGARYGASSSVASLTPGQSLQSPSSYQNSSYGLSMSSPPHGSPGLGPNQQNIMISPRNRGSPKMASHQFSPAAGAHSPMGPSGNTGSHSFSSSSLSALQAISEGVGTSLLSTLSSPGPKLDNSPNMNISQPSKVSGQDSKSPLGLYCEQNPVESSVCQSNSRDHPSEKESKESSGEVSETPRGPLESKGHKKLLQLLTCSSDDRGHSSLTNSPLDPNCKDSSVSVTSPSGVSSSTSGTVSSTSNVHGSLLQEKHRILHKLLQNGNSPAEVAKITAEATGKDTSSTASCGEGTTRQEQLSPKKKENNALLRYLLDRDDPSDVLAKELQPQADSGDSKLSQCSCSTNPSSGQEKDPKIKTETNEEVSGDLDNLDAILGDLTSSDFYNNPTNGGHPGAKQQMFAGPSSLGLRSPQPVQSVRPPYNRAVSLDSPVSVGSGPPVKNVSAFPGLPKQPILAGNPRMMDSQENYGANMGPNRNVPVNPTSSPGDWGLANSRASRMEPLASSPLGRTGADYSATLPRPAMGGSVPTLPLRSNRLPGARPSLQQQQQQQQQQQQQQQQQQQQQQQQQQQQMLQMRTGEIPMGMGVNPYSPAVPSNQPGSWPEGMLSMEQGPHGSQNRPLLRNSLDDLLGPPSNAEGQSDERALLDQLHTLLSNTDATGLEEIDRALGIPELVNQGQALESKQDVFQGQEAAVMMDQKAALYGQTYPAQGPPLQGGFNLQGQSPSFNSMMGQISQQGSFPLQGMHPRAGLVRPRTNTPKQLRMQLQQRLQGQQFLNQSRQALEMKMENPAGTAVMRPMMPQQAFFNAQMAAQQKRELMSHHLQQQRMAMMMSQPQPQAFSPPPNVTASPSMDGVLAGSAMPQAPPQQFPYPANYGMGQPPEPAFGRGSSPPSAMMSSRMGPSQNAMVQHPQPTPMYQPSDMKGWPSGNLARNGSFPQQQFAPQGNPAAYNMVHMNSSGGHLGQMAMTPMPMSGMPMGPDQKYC
PHOSPHO1 inh: inhibitors of human PHOSPHO1 phosphatase; Q8TCT1; recombinant PHOSPHO1, absorbance phosphatase assay; inhibition, % at 13.3 µM; 290,000 tested, 1.1% active; AID 1565; in the data active = inhibition above about 60%
TbMetRS inhib: blocks T. brucei methionyl-tRNA synthetase activity; AID 624268; inhibition, % at 11.9 µM; 360,000 tested, 0.4% active; purified T. brucei MetRS, ATP depletion, Kinase-Glo luminescence;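 active = inhibition above a per-plate cutoff of the control wells' mean inhibition plus 3 SD, cut at about 5.5% in these data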
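Measured by: Kinase-Glo luciferase luminescence reporting remaining unconsumed ATP. Material: purified T. brucei MetRS enzyme. Doses: 11.9 µM compound single dose, 0.9% DMSO. Medium: HEPES buffer containing pyrophosphatase, BSA, spermine, DTT. Times: 15 min preincubation, 2 h reaction, all 25 °C. Reagent: methionine, ATP and bulk E. coli tRNA.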
APOBEC3A inh: blocks human APOBEC3A ssDNA deamination; 330,000 tested, 0.41% active; recombinant A3A, FAM/TAMRA ssDNA deamination fluorescence; AID 493011; P31941; inhibition, % at 20 µM;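 active = at least 40% inhibition at 20 µM here, with at most 30% in a related deaminase screen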
Numbers stand for hits; 0 = inactive; - = no result given. Hits are enriched below; roughly 1.8% of the tested compounds scored in any of these assays.

SMILES | APOBEC3G inh | p-CIP stab down | PHOSPHO1 inh | TbMetRS inhib | APOBEC3A inh
CCOc1ccc2[nH]c(=O)c(CN(Cc3ccccc3)C(=O)N3CCCC3)cc2c1 | 0 | 0 | 74 | 0 | 0
COc1ccc(Cl)cc1-c1n[nH]c(=S)n1C | 0 | 0 | 85 | 0 | 0
COc1ccc(S(=O)(=O)N2CCC(NC(=O)Nc3ccc(C)cc3)CC2)cc1 | 0 | 0 | 60 | 0 | 0
Cn1cc(/C=N/n2cnc3sc4c(c3c2=O)CCCC4)c2ccccc21 | 0 | 0 | 62 | 0 | 0
N#C/C(=C1/CCCCCN1)c1nc2ccccc2s1 | 0 | 0 | 0 | 0 | 0
CC(C)(C)n1nnnc1SCC(=O)Nc1nn(-c2ccccc2)nc1C(N)=O | 0 | 0 | 0 | 0 | 0
CC(=O)c1ccc(N2CCN(C(=S)Nc3ccccc3)CC2)cc1 | 0 | 0 | 0 | 0 | 0
c1ccc(SCc2nc3ccccc3[nH]2)cc1 | 0 | 0 | 0 | 6.5 | 0
Cc1ccc(S(=O)(=O)NCc2ccc(N3CCN(C(=O)OC(C)(C)C)CC3)cc2)cc1 | 0 | 0 | 0 | 0 | 0
Cc1ccccc1Nc1cc2ccccc2c(=O)[nH]1 | 0 | 0 | 0 | 13 | 0
CC(=O)NS(=O)(=O)c1ccc(NS(=O)(=O)c2ccccc2[N+](=O)[O-])cc1 | 0 | 0 | 0 | 0 | 0
COc1ccc(S(=O)(=O)N2CCN(c3ccccc3)CC2)cc1 | 0 | 0 | 60 | 0 | 0
S=c1[nH]nc(CSc2nc3ccccc3s2)n1C1CCCCC1 | 0 | 0 | 96 | 0 | 0
Cc1cc2nnc(SC3CCOC3=O)n2c2ccccc12 (stereo not given) | 0 | 0 | 74 | 0 | 0
COc1ccc(-c2ccc(CCC(=O)O)n2NC(=O)c2ccc(O)cc2)cc1 | 0 | 0 | 63 | 0 | 0
COc1cc2oc(=O)ccc2cc1-c1c(OC)ccc2ccc(=O)oc12 | 0 | - | - | 0 | 0
COCCn1nnnc1CN(CCc1ccccc1)Cc1cc2ccc(C)cc2[nH]c1=O | 0 | 0 | 66 | 0 | 0
COc1ccccc1CCC(=O)Nc1cccc(S(=O)(=O)N2CCOCC2)c1 | 0 | 0 | 0 | 0 | 0
O=C(N/N=C/c1ccc([N+](=O)[O-])o1)C(=O)Nc1ccc(C(=O)O)cc1 | 0 | 0 | 0 | 0 | 0
CCn1nc(C)cc1-c1n[nH]c(=S)n1N | 0 | 0 | 102 | 0 | 0
CCOC(=O)N1CCN(C(=O)N2CCOCC2)CC1 | 0 | 0 | 0 | 0 | 0
O=C(CN1C(=O)NC2(CCCCCC2)C1=O)N1CCCCC1 | 0 | - | - | 0 | 0
Cc1nn(C)c(C)c1C1C(C#N)=C(N)OC2=C1C(=O)CCC2 (stereo not given) | 0 | 0 | 0 | 0 | 0
CSc1nc2oc3c(c2c2nncn12)CC(C)(C)SC3 | 0 | 0 | 78 | 0 | 0
C#CCSc1nnc(-c2ccc(OC)cc2)o1 | 0 | 0 | 69 | 0 | 0
SMILES | APOBEC3G inh | p-CIP stab down | PHOSPHO1 inh | TbMetRS inhib | APOBEC3A inh
CC(C)c1cc(=O)n2[nH]c(SCc3ccccc3)nc2n1 | 0 | 0 | 63 | 0 | 0
Cc1cccc(/C=N/n2c(-c3ccccn3)n[nH]c2=S)c1 | 57 | 0 | 0 | - | 0
O=C(CSc1nc2ccccc2n1CCc1ccccc1)NC1CCS(=O)(=O)C1 (stereo not given) | 0 | 0 | 97 | 0 | 0
N#C/C(=C(/O)COc1ccccc1)c1nc2ccccc2s1 | 0 | 0 | 0 | 0 | 0
Cc1nc2cc(Cl)ccc2n1-c1ccccc1 | 0 | 0 | 0 | 0 | 0
Oc1ccccc1C1CCCCC1c1ccccc1 (stereo not given) | - | 0 | 0 | 0 | -
Clc1nssc1=Nc1ccc(Br)cc1 | - | 0 | 80 | 0 | -
CC1CCN(C(=S)NCCc2ccccc2)CC1 | 0 | 0 | 88 | 0 | 0
CCOc1ccccc1C1c2[nH]c3ccccc3c2C[C@H]2C(=O)N(C3CC3)CC(=O)N12 (stereo not given in full) | 0 | 0 | - | 0 | 0
CCN(CC)c1ccc(NC(=O)Nc2ccc(C(C)=O)cc2)cc1 | 0 | 0 | 85 | 0 | 0
Cc1cc(-c2nnc(-c3cccc(C(F)(F)F)c3)o2)no1 | 0 | 0 | 0 | 0 | 0
CCc1nc(CN2CCCC(C(=O)c3ccc4c5c(cccc35)CC4)C2)c(C)[nH]1 (stereo not given) | 0 | 0 | 60.1 | 0 | 0
CC(SCc1ccccc1)C(=O)N/N=C/c1ccc(OCC(=O)NCc2ccco2)cc1 (stereo not given) | 0 | 0 | 0 | 0 | 0
Nc1cc2nsnc2cc1Br | 0 | 0 | 0 | 12 | 0
Cc1cccc(NS(=O)(=O)c2ccc3[nH]c(=O)oc3c2)c1C | 0 | - | - | 0 | 0
C=CCn1c(SCc2ccccc2F)nc2cc(C(=O)O)ccc2c1=O | 0 | 0 | 0 | 0 | 0
CC1CCN(C(=O)c2cc(Cl)ccc2NC(=O)c2ccco2)CC1 | 0 | 0 | 0 | 0 | 0
COc1cc(O)oc1C=Nc1ccc(C(=O)O)cc1 | 0 | 0 | 0 | 0 | 0
O=C1/C(=C\c2ccco2)SC(=S)N1C1CCS(=O)(=O)C1 (stereo not given) | 0 | 0 | 0 | 0 | 0
CC1CCCC(C)N1c1nnc(NC(=O)Cn2c(=O)oc3ccccc32)s1 (stereo not given) | 0 | 0 | 62 | 0 | 0
CCCn1c(/C=C/c2ccccc2)nc2ccccc21 | 0 | 0 | 0 | 0 | 0
S=c1[nH]nc(C2(c3ccccc3)CCCC2)o1 | 0 | 0 | 0 | 0 | 0
CCOC(=O)c1c(N)sc2c1CCCC2 | 0 | 0 | 0 | 0 | 0
CCCc1ccc(OCc2ccccc2)c2c(=O)cc(C(=O)OCC)oc12 | 0 | 0 | 0 | 0 | 0
CN(CC(=O)Nc1ccc(F)c(F)c1F)C(=O)c1n[nH]c(=O)c2ccccc12 | 0 | - | - | 0 | 0
SMILES | APOBEC3G inh | p-CIP stab down | PHOSPHO1 inh | TbMetRS inhib | APOBEC3A inh
CSCC[C@H](NC(=O)c1ccc(OCC2CCCO2)cc1)c1nc2ccccc2[nH]1 (stereo not given in full) | 0 | - | - | 0 | 0
NNc1ccc(Cl)c(C(=O)O)c1 | 0 | 0 | 88 | 0 | 0
Cc1nc(CNC(=O)CC2C(=O)NCCN2Cc2ccc(F)cc2)cs1 (stereo not given) | 0 | 0 | 66 | 0 | 0
Cc1ccc(C(=O)NCc2ccccn2)cc1Cl | 0 | 0 | 60 | 0 | 0
CCN(CCNC(=O)CN(C)S(=O)(=O)c1cccc2nsnc12)c1ccccc1 | 0 | 0 | 64 | 0 | 0
S=c1[nH]nc(-c2ccncc2)n1/N=C/c1cccc(Cl)c1 | 53 | 0 | 0 | 0 | 0
NC(=O)c1ccc(NC(=O)CSC(=O)c2ccccc2)cc1 | 0 | - | - | 0 | 0
N=c1c[n+](-c2ccc(Cl)cc2)[n-]o1 | 0 | 0 | 93 | 0 | 0
CCOc1ccccc1NC(=O)CN1C(=O)C(C)SC(C)C1=O (stereo not given) | 0 | 0 | 0 | 0 | 0
O=C(Nc1ccc(-c2cn3ccsc3n2)cc1)C1CCCC1 | 0 | 0 | 0 | 0 | 0
CCOC(=O)c1ccc2c(c1)nc(SCC(=O)c1ccco1)n2CC | 0 | 0 | 79 | 0 | 0

Assay outcomes: PubChem BioAssay, several laboratories
